Assays:
[1] = target: Serine/threonine-protein kinase PAK 6 (Homo sapiens) (UniProt Q9NQU5); assay: Residual activity of PAK6 at 0.1 uM by microplate scintillation counting
[2] = target: T1, Testis-specific serine/threonine-protein kinase 2 (Homo sapiens) (UniProt Q96PF2); assay: Residual activity of TSK2 at 10 uM by microplate scintillation counting
T1 sequence (whole entry): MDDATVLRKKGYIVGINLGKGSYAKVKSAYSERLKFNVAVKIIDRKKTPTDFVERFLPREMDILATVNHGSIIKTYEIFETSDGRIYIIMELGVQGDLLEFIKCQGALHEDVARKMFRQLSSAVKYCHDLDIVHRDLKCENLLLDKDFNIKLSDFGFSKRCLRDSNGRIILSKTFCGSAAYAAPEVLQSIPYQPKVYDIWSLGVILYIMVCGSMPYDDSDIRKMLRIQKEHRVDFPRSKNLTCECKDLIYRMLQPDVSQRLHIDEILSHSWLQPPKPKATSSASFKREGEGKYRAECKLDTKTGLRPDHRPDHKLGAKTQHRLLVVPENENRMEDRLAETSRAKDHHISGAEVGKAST

[3] = tested on: Serine/threonine-protein kinase B-raf (Homo sapiens), P15056 [V600E]; assay: Residual activity of B-RAF V600E mutant at 0.1 uM by microplate scintillation counting
[4] = target: T2, Activin receptor type-1B (Homo sapiens) (UniProt P36896); assay: Residual activity of ACVR1B at 1 uM by microplate scintillation counting
T2 sequence (whole entry): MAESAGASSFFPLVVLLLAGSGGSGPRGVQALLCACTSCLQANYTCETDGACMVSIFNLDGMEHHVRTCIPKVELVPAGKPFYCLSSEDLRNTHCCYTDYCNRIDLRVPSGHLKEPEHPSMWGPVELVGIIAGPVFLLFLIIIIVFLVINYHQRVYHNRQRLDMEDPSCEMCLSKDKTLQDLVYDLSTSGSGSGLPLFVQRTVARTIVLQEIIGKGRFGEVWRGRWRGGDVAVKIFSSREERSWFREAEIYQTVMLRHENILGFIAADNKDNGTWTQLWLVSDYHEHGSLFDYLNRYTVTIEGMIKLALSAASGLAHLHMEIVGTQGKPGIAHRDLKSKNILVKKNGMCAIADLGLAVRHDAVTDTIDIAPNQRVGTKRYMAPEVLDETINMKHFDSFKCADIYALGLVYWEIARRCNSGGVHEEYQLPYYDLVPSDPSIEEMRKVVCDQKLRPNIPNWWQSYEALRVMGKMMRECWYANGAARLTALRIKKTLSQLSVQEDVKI

[5] = target: T3, Serine/threonine-protein kinase 4 (Homo sapiens) (UniProt Q13043); assay: Residual activity of MST1 at 1 uM by microplate scintillation counting
T3 sequence (whole entry): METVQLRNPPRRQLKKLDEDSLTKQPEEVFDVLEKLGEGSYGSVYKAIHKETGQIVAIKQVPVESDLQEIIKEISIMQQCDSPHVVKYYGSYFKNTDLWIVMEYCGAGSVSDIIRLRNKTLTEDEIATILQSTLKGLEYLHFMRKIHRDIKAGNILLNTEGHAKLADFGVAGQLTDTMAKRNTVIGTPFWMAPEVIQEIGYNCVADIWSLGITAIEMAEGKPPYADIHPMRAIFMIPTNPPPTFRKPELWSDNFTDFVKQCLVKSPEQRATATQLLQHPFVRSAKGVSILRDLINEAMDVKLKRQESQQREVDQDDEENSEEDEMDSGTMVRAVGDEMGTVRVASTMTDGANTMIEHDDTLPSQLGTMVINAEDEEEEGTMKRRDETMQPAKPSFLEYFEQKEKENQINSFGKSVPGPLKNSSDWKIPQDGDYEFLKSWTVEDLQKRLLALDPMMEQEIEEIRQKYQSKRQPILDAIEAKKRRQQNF

[6] = target: Platelet-derived growth factor receptor beta (Homo sapiens, UniProt P09619); assay: Inhibition of PDGFRbeta by microplate scintillation counting
Outline: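 Substrates: tetra(LRRWSLG) for Aurora A/B; poly(Ala,Glu,Lys,Tyr)6:2:5:1 for PDGFRβ; poly(Glu,Tyr)4:1 for TIE2 and VEGFR2. Stopped with 2% H3PO4.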

[7] = target: Calcium/calmodulin-dependent protein kinase type II subunit delta (Homo sapiens) (UniProt Q13557); assay: Residual activity of CAMK2D at 0.1 uM by microplate scintillation counting
[8] = tested on: T4, Receptor-type tyrosine-protein kinase FLT3 (Homo sapiens), P36888 [D835Y]; assay: Residual activity of FLT3 D835Y mutant at 10 uM by microplate scintillation counting
T4 sequence (whole entry): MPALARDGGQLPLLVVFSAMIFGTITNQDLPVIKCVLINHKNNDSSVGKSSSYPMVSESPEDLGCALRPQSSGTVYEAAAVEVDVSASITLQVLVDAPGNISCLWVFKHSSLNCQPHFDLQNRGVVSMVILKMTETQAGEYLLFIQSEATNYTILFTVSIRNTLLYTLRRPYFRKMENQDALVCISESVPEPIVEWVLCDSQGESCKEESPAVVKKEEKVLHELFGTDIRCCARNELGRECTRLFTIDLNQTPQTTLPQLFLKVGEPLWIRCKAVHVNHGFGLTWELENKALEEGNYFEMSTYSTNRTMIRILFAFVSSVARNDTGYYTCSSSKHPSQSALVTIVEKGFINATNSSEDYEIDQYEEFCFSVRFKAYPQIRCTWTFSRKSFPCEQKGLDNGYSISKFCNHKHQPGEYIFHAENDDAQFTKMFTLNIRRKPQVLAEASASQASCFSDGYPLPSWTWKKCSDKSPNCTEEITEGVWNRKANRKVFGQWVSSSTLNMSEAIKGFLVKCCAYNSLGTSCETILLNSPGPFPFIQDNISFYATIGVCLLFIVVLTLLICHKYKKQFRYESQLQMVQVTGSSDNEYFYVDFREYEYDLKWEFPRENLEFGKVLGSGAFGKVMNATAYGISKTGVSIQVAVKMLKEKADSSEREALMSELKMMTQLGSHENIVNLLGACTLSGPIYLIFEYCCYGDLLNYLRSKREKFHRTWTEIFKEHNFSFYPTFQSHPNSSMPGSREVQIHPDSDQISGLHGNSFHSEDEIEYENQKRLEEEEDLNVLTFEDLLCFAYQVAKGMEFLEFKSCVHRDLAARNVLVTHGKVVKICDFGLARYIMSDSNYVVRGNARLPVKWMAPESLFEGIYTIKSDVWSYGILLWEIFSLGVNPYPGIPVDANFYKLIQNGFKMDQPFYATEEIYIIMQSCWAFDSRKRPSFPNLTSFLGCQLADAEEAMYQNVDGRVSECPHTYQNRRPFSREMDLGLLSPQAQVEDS

[9] = target: CDC42BPA protein (Homo sapiens) (UniProt B9EGA7); assay: Residual activity of CDC42BPA at 10 uM by microplate scintillation counting
Chain of CDC42BPA protein (Homo sapiens) (B9EGA7 as listed by the source): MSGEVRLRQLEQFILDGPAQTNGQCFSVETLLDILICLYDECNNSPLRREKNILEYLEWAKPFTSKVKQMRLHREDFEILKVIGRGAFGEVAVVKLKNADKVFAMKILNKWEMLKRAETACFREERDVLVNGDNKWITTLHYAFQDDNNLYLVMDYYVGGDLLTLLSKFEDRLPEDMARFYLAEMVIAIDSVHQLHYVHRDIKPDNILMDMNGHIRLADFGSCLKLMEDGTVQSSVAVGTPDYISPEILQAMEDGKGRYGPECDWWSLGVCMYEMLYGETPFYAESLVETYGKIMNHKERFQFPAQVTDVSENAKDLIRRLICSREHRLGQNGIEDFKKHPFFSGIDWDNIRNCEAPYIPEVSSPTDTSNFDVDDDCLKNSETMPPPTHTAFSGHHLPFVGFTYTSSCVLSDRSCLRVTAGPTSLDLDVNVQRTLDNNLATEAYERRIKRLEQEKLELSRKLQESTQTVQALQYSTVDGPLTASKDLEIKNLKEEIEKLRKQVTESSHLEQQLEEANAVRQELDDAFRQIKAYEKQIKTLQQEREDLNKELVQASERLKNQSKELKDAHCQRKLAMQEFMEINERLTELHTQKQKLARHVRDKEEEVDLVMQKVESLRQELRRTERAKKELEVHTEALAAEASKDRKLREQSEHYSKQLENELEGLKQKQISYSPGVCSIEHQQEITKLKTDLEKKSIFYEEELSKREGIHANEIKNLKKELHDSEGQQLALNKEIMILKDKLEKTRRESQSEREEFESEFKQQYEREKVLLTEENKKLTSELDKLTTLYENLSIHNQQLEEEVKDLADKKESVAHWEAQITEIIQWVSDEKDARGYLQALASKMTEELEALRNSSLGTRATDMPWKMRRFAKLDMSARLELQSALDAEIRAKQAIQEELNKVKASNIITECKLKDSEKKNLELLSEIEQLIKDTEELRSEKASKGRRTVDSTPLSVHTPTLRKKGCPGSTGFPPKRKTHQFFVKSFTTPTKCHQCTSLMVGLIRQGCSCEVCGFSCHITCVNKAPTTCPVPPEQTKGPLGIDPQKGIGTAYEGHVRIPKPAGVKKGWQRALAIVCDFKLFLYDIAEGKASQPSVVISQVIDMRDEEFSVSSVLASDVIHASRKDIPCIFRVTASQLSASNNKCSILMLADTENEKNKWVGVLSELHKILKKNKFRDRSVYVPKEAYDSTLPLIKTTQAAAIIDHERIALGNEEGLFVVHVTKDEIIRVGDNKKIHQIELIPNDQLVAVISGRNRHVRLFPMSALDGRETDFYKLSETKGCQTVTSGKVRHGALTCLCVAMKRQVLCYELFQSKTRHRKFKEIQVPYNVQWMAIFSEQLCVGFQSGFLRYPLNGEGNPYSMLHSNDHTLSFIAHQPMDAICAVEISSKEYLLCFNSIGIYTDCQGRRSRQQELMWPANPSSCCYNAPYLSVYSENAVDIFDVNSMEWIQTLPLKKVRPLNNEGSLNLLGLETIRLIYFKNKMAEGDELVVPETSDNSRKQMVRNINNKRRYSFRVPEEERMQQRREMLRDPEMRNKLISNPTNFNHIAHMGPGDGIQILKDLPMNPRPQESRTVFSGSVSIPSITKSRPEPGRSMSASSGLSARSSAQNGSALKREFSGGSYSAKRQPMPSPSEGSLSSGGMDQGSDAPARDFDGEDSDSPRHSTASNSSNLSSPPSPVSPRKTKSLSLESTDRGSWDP

Chain of Serine/threonine-protein kinase PAK 6 (Homo sapiens) (Q9NQU5 whole entry, looked up): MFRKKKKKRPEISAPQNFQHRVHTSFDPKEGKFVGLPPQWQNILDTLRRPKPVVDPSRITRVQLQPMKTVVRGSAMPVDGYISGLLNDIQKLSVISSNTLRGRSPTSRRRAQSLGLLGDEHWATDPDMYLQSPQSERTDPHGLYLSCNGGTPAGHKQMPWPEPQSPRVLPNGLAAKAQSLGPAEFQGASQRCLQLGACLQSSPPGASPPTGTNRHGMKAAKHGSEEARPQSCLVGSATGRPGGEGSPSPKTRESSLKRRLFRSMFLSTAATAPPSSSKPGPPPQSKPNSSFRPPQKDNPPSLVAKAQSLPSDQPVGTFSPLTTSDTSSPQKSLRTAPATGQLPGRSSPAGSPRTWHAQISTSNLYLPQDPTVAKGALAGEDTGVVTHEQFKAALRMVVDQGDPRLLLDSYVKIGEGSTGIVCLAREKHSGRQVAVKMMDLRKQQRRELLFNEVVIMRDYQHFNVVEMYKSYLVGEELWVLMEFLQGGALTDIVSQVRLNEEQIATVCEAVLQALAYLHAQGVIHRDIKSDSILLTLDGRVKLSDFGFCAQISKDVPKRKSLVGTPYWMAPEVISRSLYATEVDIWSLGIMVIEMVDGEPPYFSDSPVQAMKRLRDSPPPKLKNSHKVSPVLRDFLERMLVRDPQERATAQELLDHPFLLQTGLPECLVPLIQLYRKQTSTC
Chain of Calcium/calmodulin-dependent protein kinase type II subunit delta (Homo sapiens) (Q13557 whole entry): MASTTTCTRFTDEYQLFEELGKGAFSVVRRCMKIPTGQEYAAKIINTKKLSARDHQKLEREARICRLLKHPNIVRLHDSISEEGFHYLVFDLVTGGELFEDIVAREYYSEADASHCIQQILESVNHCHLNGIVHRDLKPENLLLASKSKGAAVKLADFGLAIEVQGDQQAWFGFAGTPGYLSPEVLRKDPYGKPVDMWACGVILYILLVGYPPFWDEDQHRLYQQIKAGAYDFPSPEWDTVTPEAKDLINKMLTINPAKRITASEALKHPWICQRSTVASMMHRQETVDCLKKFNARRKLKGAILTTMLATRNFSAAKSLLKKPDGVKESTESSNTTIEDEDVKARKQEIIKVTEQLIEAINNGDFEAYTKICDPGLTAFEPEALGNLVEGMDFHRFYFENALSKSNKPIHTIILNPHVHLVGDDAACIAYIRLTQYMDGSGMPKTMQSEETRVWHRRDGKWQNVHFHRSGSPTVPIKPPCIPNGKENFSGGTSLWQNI
Chain of Platelet-derived growth factor receptor beta (P09619 whole entry): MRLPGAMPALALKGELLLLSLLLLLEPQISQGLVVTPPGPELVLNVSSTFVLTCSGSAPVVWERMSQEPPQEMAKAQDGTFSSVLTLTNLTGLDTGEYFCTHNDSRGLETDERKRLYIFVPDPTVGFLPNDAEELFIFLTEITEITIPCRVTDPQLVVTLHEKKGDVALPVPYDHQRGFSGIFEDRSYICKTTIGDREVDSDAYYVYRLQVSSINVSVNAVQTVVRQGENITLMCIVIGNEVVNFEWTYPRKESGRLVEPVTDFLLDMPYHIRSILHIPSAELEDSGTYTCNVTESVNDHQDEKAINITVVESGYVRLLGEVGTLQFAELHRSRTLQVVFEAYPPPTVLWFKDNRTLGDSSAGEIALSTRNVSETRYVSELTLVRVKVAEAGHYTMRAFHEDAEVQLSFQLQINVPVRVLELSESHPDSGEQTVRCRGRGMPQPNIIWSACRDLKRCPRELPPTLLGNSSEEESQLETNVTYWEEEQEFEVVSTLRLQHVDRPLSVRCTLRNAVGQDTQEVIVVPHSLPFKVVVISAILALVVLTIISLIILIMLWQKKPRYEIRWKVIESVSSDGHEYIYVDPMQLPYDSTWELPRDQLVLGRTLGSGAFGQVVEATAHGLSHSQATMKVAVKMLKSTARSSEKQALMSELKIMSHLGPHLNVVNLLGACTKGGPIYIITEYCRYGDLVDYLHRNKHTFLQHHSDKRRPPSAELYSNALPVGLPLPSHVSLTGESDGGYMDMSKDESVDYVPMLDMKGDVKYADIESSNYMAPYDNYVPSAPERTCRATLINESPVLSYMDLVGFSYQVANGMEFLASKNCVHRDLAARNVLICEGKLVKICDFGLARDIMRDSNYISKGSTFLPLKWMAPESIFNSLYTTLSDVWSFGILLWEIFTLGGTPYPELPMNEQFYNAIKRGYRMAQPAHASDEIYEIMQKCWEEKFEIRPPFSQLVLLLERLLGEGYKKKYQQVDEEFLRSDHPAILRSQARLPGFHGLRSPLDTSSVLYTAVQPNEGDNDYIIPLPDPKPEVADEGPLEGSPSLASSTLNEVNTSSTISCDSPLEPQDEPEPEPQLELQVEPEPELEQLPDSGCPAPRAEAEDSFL
Chain of Serine/threonine-protein kinase B-raf (Homo sapiens), P15056 [V600E] (P15056 whole entry V600E): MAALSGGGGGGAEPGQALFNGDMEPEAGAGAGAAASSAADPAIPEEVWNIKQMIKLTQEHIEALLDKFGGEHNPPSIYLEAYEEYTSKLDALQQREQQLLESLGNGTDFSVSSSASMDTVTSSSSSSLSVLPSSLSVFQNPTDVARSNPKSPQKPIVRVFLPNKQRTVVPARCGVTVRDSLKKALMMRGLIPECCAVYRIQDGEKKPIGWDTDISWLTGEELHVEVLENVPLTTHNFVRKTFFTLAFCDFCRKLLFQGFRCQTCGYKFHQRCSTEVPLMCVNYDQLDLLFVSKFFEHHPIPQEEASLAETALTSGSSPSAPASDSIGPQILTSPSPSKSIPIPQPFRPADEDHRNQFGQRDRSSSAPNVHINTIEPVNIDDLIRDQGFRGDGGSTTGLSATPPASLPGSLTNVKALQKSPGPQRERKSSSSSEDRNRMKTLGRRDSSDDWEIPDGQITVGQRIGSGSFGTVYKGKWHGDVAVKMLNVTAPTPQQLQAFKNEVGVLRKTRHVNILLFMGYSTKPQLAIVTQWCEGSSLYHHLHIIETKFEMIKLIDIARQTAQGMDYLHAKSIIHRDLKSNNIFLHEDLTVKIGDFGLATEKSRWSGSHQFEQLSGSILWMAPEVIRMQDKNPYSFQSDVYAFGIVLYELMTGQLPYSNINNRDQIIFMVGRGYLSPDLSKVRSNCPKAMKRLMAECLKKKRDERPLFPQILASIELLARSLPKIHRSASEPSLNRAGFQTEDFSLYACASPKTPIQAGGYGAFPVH

residual activity [1] [%] | residual activity [2] [%] | residual activity [3] [%] | residual activity [4] [%] | residual activity [5] [%] | IC50 [6] [µM] | residual activity [7] [%] | residual activity [8] [%] | residual activity [9] [%] | SMILES
99 | 110 | 92 | 96 | 81 | 7.7 | 87 | 48 | 79 | COc1cc2c(Oc3ccc(-c4nc5ccccc5s4)cc3)ncnc2cc1OCCCN1CCCC1
69 | 109 | 91 | 85 | 87 | 3.5 | 92 | 19 | 61 | COc1cc2c(Oc3ccc(-c4nc5ccccc5s4)cc3)ncnc2cc1OCCCN1CCN(C)CC1
98 | 111 | 96 | 89 | 101 | 6.1 | 105 | 18 | 51 | COc1cc2c(Oc3ccc(-c4nc5ccccc5s4)cc3F)ncnc2cc1OCCCN1CCN(C)CC1

From ChEMBL document CHEMBL1152560, “Substituted 2-arylbenzothiazoles as kinase inhibitors: hit-to-lead optimization” (Bioorg Med Chem, 2009)
